Values joined by “and” are separate entries in the source; they are usually repeats but may differ in a detail not shown here. Equal entries are not always repeated.
Legend:
Assay type in all cases: in vitro ADME
CYP1A2 [1] = molecular target: T1, CYP1A2 (Homo sapiens, UniProt P05177); test: C152 metabolism
T1 sequence (P05177 2-516 limits assumed): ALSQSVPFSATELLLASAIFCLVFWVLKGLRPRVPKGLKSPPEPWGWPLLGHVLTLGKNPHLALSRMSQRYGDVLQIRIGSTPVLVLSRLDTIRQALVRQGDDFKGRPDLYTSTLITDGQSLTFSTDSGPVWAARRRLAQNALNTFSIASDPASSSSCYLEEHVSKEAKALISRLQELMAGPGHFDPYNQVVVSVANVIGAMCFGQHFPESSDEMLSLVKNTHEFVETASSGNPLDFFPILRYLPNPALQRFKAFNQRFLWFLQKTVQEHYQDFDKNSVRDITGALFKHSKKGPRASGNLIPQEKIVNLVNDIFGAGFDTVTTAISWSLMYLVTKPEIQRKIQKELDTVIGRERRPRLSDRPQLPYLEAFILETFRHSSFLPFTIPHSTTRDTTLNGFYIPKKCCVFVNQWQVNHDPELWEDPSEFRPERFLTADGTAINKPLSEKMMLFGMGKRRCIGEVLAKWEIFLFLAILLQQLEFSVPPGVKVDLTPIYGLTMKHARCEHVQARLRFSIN

[2] = tested on: human liver microsomes (HLM); test: C152 metabolism
In short: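 Pooled 50-donor mixed-gender human liver microsomes. Continuous single-wavelength fluorimetry at 500 nm in 0.1 M Na-HEPES pH 7.4 with 60 mM KCl, stirred at 30 °C. C152 0.1–30 μM from acetone stock; 200 μM NADPH starts it. Linear slope over 3–5 min, scaled by the C151–C152 fluorescence difference. Normalized to CPR, measured as NADPH-dependent cytochrome c reduction rate. Michaelis–Menten or Hill fit, 2–6 runs.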

CYP2A6 = CYP2A6 (Homo sapiens, UniProt P11509); test: C152 metabolism by Supersomes containing CYP2A6; conditions: recombinant CYP2A6 Supersomes
CYP2A6, sequence (P11509 whole entry): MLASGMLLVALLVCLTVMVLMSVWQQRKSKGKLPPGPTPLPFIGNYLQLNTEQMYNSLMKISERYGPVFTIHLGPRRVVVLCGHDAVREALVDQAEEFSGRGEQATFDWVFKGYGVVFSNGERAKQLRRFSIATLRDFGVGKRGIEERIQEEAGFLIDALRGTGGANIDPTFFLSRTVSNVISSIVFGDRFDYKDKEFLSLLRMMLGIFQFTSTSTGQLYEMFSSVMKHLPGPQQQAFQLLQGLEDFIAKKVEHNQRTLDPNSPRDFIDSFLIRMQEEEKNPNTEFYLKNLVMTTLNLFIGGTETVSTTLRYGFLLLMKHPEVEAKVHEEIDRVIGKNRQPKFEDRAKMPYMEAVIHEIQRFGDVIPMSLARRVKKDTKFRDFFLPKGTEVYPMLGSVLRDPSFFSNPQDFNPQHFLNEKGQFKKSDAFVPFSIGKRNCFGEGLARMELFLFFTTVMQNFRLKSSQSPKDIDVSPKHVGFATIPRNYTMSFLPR

CYP1A2 [3] = molecular target: T1, CYP1A2; test: Formation of C151 from C152; conditions: SS(1A2)
In short: (§1)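 Probes hold 5–20 pmol P450 in 0.1 M Na-HEPES pH 7.4 with 60 mM KCl. C152 added from 0.5 or 4 mM acetone stock; reaction started with 500 μM NADPH (final), run 5 min at 30 °C with shaking. Quenched with isopropanol containing phenacetin internal standard, then centrifuged. C151 quantified by reverse-phase LC with ESI-positive MRM MS/MS (m/z 230.16→157.2). Michaelis–Menten or Hill fit; normalized per P450 (Supersomes) or CPR (HLM).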

CYP2C19 = CYP2C19 (Homo sapiens, UniProt P33261); test: Formation of C151 from C152; conditions: SS(2C19)
CYP2C19, sequence (P33261 whole entry): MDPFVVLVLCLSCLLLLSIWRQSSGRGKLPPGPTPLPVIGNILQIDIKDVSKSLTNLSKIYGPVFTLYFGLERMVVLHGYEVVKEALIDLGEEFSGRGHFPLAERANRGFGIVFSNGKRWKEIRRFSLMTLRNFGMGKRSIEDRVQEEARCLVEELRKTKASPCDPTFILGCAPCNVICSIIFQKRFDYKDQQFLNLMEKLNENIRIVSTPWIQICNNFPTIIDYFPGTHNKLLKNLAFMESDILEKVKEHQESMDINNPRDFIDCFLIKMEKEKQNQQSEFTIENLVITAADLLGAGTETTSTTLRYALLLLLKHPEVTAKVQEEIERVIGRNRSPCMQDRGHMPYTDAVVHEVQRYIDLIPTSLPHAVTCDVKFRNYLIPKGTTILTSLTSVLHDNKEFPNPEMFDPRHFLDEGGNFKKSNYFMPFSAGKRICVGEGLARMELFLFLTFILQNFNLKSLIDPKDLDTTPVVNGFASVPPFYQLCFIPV
In short: as §1

[4] = C151 formed over total C152 metabolized
[5] = mol C151 formed per mol P450 per min
[6] = read-out: KM or S50 (Formation of C151, LC-MS), Michaelis-Menten fit

Question: What does the source list for `CN(C)c1ccc2c(C(F)(F)F)cc(=O)oc2c1` [C152, 7-Dimethylamino-4-trifluromethylcoumarin]?
Answer: Specific rate (CYP1A2 [1]; CYP1A2, at 30 μM C152, calculated from fit parameters): 4.5 min⁻¹; Specific rate (CYP1A2 [1]; CYP1A2, at saturation (Vmax in Supersomes)): 5.0 min⁻¹; C151 formed (both methods: LC-MS/MS and scanning fluorimetry) (CYP1A2 [1]; CYP1A2, fraction in total rate of C152 metabolism): 20–25%; Vmax (C152 metabolism, fluorimetric assay) (CYP1A2 [1]; SS(1A2), mol C152 per mol P450 per min): 5.0 ± 1.1 min⁻¹; Fraction of C151 formed, Fluorimetry (CYP1A2 [1]; SS(1A2), scanning fluorimetry with PCA): 26±7%; Km (CYP1A2 [1]; read-out: KM or S50 (C152 metabolism, fluorimetric assay), SS(1A2), Michaelis-Menten fit, 30 °C, pH 7.4): 2.9 ± 1.7 µM; N, Hill coefficient (C152 metabolism, fluorimetric assay) [2]: 1.8±0.3; Vmax (C152 metabolism, fluorimetric assay) ([2]; normalized per concentration of CPR): 58 ± 24 min⁻¹; Km ([2]; read-out: KM or S50 (C152 metabolism, fluorimetric assay), Hill fit (S50), 30 °C, pH 7.4): 4.5 ± 1.5 µM; Fraction of C151 formed, Fluorimetry ([2]; scanning fluorimetry with PCA): 5.7±2.0%; activity with C152 (CYP2A6): no detectable activity; Fraction of C151 formed, LC-MS (CYP1A2 [3]; [4]): 20% and 20±2%; Vmax (Formation of C151, LC-MS) (CYP1A2 [3]; [5]): 0.98 ± 0.12 min⁻¹; Km (CYP1A2 [3]; [6]): 1.7 ± 0.6 µM; Fraction of C151 formed, LC-MS (CYP2C19; [4]): 5.6±0.4%; Vmax (Formation of C151, LC-MS) (CYP2C19; [5]): 0.43 ± 0.03 min⁻¹; Km (CYP2C19; [6]): 6.7 ± 1.5 µM
